This passage reports inhibition of growth results from ChEMBL document CHEMBL4325889, “Natural products hybrids: 3,5,4'-Trimethoxystilbene-5,6,7-trimethoxyflavone chimeric analogs as potential cytotoxic agents against diverse human cancer cells” (Eur J Med Chem, 2019).

The structures appear in SMILES notation.

What all share (assay type): functional
Assay [1] relates to CCRF-CEM. Put plainly: Growth inhibition of human CCRF-CEM cells at 10 uM after 48 hrs by SRB assay relative to control. The settings on record: read-out: GI. Summed up:
(§1)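 Screened at the National Cancer Institute by the standard NCI protocol using the sulforhodamine B assay, which measures cellular protein. Single dose of 10 µM. Result is percent growth inhibition; values above 100% mean cell number fell below the initial population. Values are the average of duplicates.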
In general terms: In SRB staining, fixed cells bind dye roughly in proportion to their protein.

Assay [2] relates to RPMI-8226. The experiment in a line: Growth inhibition of human RPMI8226 cells at 10 uM after 48 hrs by SRB assay relative to control. As to conditions: RPMI-8226, 48 h, read-out: GI. Summed up:
as §1

The subject of assay [3] is NCI-H226. Put plainly: Growth inhibition of human NCI-H226 cells at 10 uM after 48 hrs by SRB assay relative to control. The settings on record: NCI-H226, 48 h, read-out: GI. The gist of the method:
as §1

Assay [4] deals with NCI-H23. The experiment in a line: Growth inhibition of human NCI-H23 cells at 10 uM after 48 hrs by SRB assay relative to control. The settings on record: NCI-H23, 48 h, read-out: GI. The gist of the method: as §1
Assay [5] deals with NCI-H322M. The experiment in a line: Growth inhibition of human NCI-H322M cells at 10 uM after 48 hrs by SRB assay relative to control. The settings on record: read-out: GI. The gist of the method:
as §1

The test system of assay [6] is NCI-H460. Put plainly: Growth inhibition of human NCI-H460 cells at 10 uM after 48 hrs by SRB assay relative to control. As to conditions: NCI-H460, 48 h, read-out: GI. Summed up:
as §1

In assay [7] the test system is HCT-15. The experiment in a line: Growth inhibition of human HCT15 cells at 10 uM after 48 hrs by SRB assay relative to control. The settings on record: HCT-15, 48 h, read-out: GI. The gist of the method: as §1
Assay [8] deals with KM12. Put plainly: Growth inhibition of human KM12 cells at 10 uM after 48 hrs by SRB assay relative to control. As to conditions: KM12, 48 h, read-out: GI. The gist of the method:
as §1

The subject of assay [9] is SF-268. Put plainly: Growth inhibition of human SF268 cells at 10 uM after 48 hrs by SRB assay relative to control. The settings on record: SF-268, 48 h, read-out: GI. Summed up: as §1
The test system of assay [10] is SF-295. The experiment in a line: Growth inhibition of human SF295 cells at 10 uM after 48 hrs by SRB assay relative to control. As to conditions: SF-295, 48 h, read-out: GI. The gist of the method:
as §1

The subject of assay [11] is LOX IMVI. The experiment in a line: Growth inhibition of human LOXIMVI cells at 10 uM after 48 hrs by SRB assay relative to control. The settings on record: read-out: GI. The gist of the method:
as §1

Assay [12] deals with SK-MEL-28. Put plainly: Growth inhibition of human SK-MEL-28 cells at 10 uM after 48 hrs by SRB assay relative to control. As to conditions: SK-MEL-28, 48 h, read-out: GI. Summed up: as §1
The test system of assay [13] is UACC-257. The experiment in a line: Growth inhibition of human UACC257 cells at 10 uM after 48 hrs by SRB assay relative to control. The settings on record: UACC-257, 48 h, read-out: GI. The gist of the method: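 NCI screen against its human cancer cell line panel by the standard NCI protocol, SRB protein stain. Single dose of 10 μM. Percent growth inhibition versus control; values above 100% mean the cell population fell below the starting number. Each value is the mean of duplicates.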

Assay [14] has as its system IGROV-1. Put plainly: Growth inhibition of human IGROV1 cells at 10 uM after 48 hrs by SRB assay relative to control. As to conditions: IGROV-1, 48 h, read-out: GI. The gist of the method: as §1
Assay [15] has as its system OVCAR-5. Put plainly: Growth inhibition of human OVCAR5 cells at 10 uM after 48 hrs by SRB assay relative to control. As to conditions: OVCAR-5, 48 h, read-out: GI. Summed up: as §1
In assay [16] the test system is OVCAR-8. Put plainly: Growth inhibition of human OVCAR8 cells at 10 uM after 48 hrs by SRB assay relative to control. The settings on record: OVCAR-8, 48 h, read-out: GI. Summed up:
as §1

Assay [17] deals with ACHN. Put plainly: Growth inhibition of human ACHN cells at 10 uM after 48 hrs by SRB assay relative to control. As to conditions: read-out: GI. Summed up: as §1
The test system of assay [18] is CAKI-1. The experiment in a line: Growth inhibition of human Caki1 cells at 10 uM after 48 hrs by SRB assay relative to control. As to conditions: CAKI-1, 48 h, read-out: GI. The gist of the method:
as §1

The test system of assay [19] is RXF 393. Put plainly: Growth inhibition of human RXF393 cells at 10 uM after 48 hrs by SRB assay relative to control. As to conditions: RXF 393, 48 h, read-out: GI. The gist of the method: as §1
For assay [20], the system named is DU-145. The experiment in a line: Growth inhibition of human DU145 cells at 10 uM after 48 hrs by SRB assay relative to control. The settings on record: DU-145, 48 h, read-out: GI. The gist of the method:
as §1

The test system of assay [21] is MCF7. The experiment in a line: Growth inhibition of human MCF7 cells at 10 uM after 48 hrs by SRB assay relative to control. As to conditions: MCF7, 48 h, read-out: GI. Summed up:
as §1

As to `COc1ccc(C(=O)Nc2cccc(-c3cc(=O)c4c(O)c(OC)c(OC)cc4o3)c2)cc1`, the inhibition of growth at 10 µM in assay [1] is 11.9%; in [2], 25.2%; in assay [3] it was 41.4%; in assay [4], 15.7%; in [5], 8.16%; in assay [6], 17.4%. In addition, the inhibition of growth at 10 µM in [7] is 7.47%; in [8], -0.05%; in assay [9], 13.9%; in assay [10] it was 20.6%; in assay [11], 6.47%; in [12], 9.4%. Besides, the inhibition of growth at 10 µM in assay [13] came out at 13.6%; in assay [14] it was 2.38%; in assay [15], 0.04%; in [16] it was 35.5%; in assay [17], 23.7%; in assay [18], 20%. In addition, the figures for the inhibition of growth at 10 µM in assay [19], in assay [20] and in [21] were 4.27%, 5.4% and 9.78%, respectively.
As to `COc1cc2oc(-c3cccc(C(=O)Nc4ccccc4)c3)cc(=O)c2c(OC)c1OC`, the inhibition of growth at 10 µM in assay [1] is 35.1%; in assay [2], 59.4%; in [3], 12.7%; in assay [4], 7.79%; in assay [5] it was 17.7%; in assay [6] it was 11.2%. Also, the inhibition of growth at 10 µM in assay [7] was found to be 20.8%; in [8], 24.3%; in assay [9], 16.7%; in [10], 4.34%; in assay [11], 33%; in assay [12] it was 8.31%. Further, the inhibition of growth at 10 µM in assay [13] amounted to 5.48%; in assay [14], 19.4%; in assay [15] it was 16.2%; in [16], 34.9%; in [17], 8.22%; in [18] it was 4.59%. Also, the inhibition of growth at 10 µM came to 24.9% in assay [19], 12.2% in [20] and 7.49% in [21].
In the case of `COc1ccc(NC(=O)c2cccc(-c3cc(=O)c4c(O)c(OC)c(OC)cc4o3)c2)cc1`, the inhibition of growth at 10 µM in assay [1] was 16%; in [2] it was 7.48%; in assay [3], 8.07%; in assay [4], 8.74%; in [5] it was 0.54%; in assay [6] it was 7.3%. The inhibition of growth at 10 µM in assay [7] is -7.36%; in assay [8], -3.03%; in assay [9], 45.4%; in assay [10], -3.77%; in [11], 20.2%; in assay [12], -4.12%. Moreover, the inhibition of growth at 10 µM in assay [13] amounted to 20.8%; in assay [14] it was 4.86%; in [15], 2.51%; in assay [16], 19.4%; in assay [17], 16.4%; in [18], 6.41%. Also, the inhibition of growth at 10 µM in assay [19] came out at 8.01%; in assay [20], 3.06%; in assay [21], 6.72%.
`COc1cccc(NC(=O)c2cccc(-c3cc(=O)c4c(O)c(OC)c(OC)cc4o3)c2)c1`: the inhibition of growth at 10 µM is 34.7% in assay [1]; 53.6% in assay [2]; 41.5% in assay [3]; 25.4% in [4]; 12.9% in [5]; 31.4% in [6]. In addition, the inhibition of growth at 10 µM in [7] was determined as 25.7%; in [8], 35.5%; in [9] it was 22.9%; in [10], 17.6%; in assay [11], 36.8%; in assay [12] it was 14.2%. For the same molecule, the inhibition of growth at 10 µM in assay [13] was 8.74%; in assay [14] it was 12%; in [15] it was 8.5%; in [16], 62.5%; in assay [17], 33.8%; in assay [18] it was 32.4%. The inhibition of growth at 10 µM turned out to be 25.8% in assay [19], 19.4% in assay [20] and 13.2% in [21].
As to `COc1cc2oc(-c3cccc(C(=O)Nc4ccccc4)c3)cc(=O)c2c(O)c1OC`, the inhibition of growth at 10 µM in assay [1] was -0.19%; in [2], 16.5%; in assay [3] it was 26.8%; in assay [4], 13.1%; in assay [5] it was 33.6%; in [6], 66.3%. Moreover, the inhibition of growth at 10 µM in [7] is 7.23%; in [8] it was 42.2%; in [9], 63%; in assay [10], 30%; in assay [11] it was 11.9%; in [12] it was 12.6%. For the same molecule, the inhibition of growth at 10 µM in assay [13] was 15.7%; in [14], 14.6%; in assay [15], 5.59%; in [16], 84.6%; in assay [17], 42%; in [18], 51.1%. In addition, the inhibition of growth at 10 µM came out at 43.5% in [19], 34.4% in assay [20] and 21.9% in assay [21].
For the molecule `COc1ccc(NC(=O)c2cccc(-c3cc(=O)c4c(OC)c(OC)c(OC)cc4o3)c2)cc1`, the inhibition of growth at 10 µM in assay [1] was 50.7%; in assay [2], 87.5%; in [3], 18.5%; in assay [4] it was 28.7%; in [5] it was 24.5%; in assay [6] it was 33.9%. The inhibition of growth at 10 µM in assay [7] came to 52.9%; in assay [8], 45.2%; in assay [9] it was 27.9%; in assay [10], 33.6%; in [11], 75.4%; in [12], 28.7%. Besides, the inhibition of growth at 10 µM is -2.76% in assay [13]; 38.7% in [14]; 16.8% in assay [15]; 46.1% in assay [16]; 33.4% in assay [17]; 63.7% in assay [18]. In addition, the figures for the inhibition of growth at 10 µM in assay [19], in assay [20] and in assay [21] were 59.9%, 26.3% and 21.1%, respectively.
In the case of `COc1ccccc1NC(=O)c1cccc(-c2cc(=O)c3c(OC)c(OC)c(OC)cc3o2)c1`, the inhibition of growth at 10 µM turned out to be 48.3% in assay [1]; 73.7% in assay [2]; 37.2% in assay [3]; 34% in [4]; 18.9% in assay [5]; 41.1% in assay [6]. For the same molecule, the inhibition of growth at 10 µM was determined as 48.4% in assay [7]; 34.8% in assay [8]; 29.3% in assay [9]; 38.2% in [10]; 52.1% in [11]; 24.6% in assay [12]. Further, the inhibition of growth at 10 µM in assay [13] is -6.14%; in assay [14], 27.5%; in assay [15], 18.6%; in [16], 42.7%; in assay [17], 43.8%; in assay [18], 43%. Besides, the inhibition of growth at 10 µM was 29.3% in assay [19], 29.6% in assay [20] and 28.4% in assay [21].
